# Most compounds without a hit are left out; they make up all but 3.8% or so of the library.
# KCNQ1 act – potentiators or activators of KCNQ1 channel, primary screen, cell-based, thallium flux, high-throughput; Potassium voltage-gated channel subfamily KQT member 1 (Homo sapiens), P51787; CHO-K1 KCNQ1, thallium flux FluxOR fluorescence; hits give high values; B-score at 10 µM; 310,000 compounds, 0.35% hits;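 active means fluorescence ratio B-score, a plate-corrected score, at least three library SD, with initial intensity B-score within 5 SD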
#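 Material: CHO-K1 cells stably expressing KCNQ1. Medium: assay buffer for compound exposure, DMSO matched across wells. Reagent: K+/Tl+ depolarizing stimulus. Compound dosing: single-concentration screen. Times: 37 °C overnight plating, 90-min dark dye load, 20-min compound pretreatment. Technique: FluxOR Tl+ flux fluorescence.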
# hERG protect – hERG rescue from dofetilide block, primary screen, cell-based, CHO-hERG, FluxOR thallium flux, dofetilide IC70; Voltage-gated inwardly rectifying potassium channel KCNH2 (Homo sapiens), Q12809; dofetilide IC70 present; activation (rescue from dofetilide block), less the hit threshold, % at 10 µM; 310,000 compounds, 0.51% hits;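 active means activation above the mean of controls blocked by dofetilide plus 5 SD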;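 further: thallium influx through hERG after potassium depolarization seen as dye fluorescence rise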
# Kir21 inh – inhibitors of mouse Kir2.1 inward-rectifier potassium channel. 310,000 compounds, 0.85% hits. HEK293-Kir2.1, FluxOR thallium flux fluorescence; hits give low values. B-score at 10 µM;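 active means fluorescence ratio B-score at or below minus 3 SD of library scores, with starting-brightness B-score within 2 SD, cut at about -4.2 in these data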;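 further: channel flux triggered by added potassium and thallium sulfate stimulus; B-score of peak minus minimum fluorescence over baseline after thallium stimulus; more negative B-score means stronger Kir2.1 block with less thallium influx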
# KCNK9 block – KCNK9 potassium channel inhibitors, primary screen, HEK293 cells, thallium flux. Potassium channel subfamily K member 9 (Homo sapiens), Q9NPC2. FluxOR thallium flux fluorescence; hits give low values. B-score at 10 µM. 310,000 compounds, 1.2% hits. AID 488922, 2010;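 active means ratio B-score over 3 SD below the library mean, with starting fluorescence within 5 SD of its mean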;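 further: negative B-score means less thallium flux so channel inhibition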
# KCNK3 block – human KCNK3 channel inhibitors, primary screen, CHO cells, FluxOR thallium flux, B-score. FluxOR fluorescence; hits give low values. B-score at 10 µM. 340,000 compounds, 0.84% hits. Potassium channel subfamily K member 3 (Homo sapiens), O14649;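 active means B-score under library mean minus 4 SD, starting fluorescence ratio at most library mean plus 5 SD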;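 further: more negative B-score means stronger inhibition of thallium flux through KCNK3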
# Target sequence (O14649 whole entry, looked up): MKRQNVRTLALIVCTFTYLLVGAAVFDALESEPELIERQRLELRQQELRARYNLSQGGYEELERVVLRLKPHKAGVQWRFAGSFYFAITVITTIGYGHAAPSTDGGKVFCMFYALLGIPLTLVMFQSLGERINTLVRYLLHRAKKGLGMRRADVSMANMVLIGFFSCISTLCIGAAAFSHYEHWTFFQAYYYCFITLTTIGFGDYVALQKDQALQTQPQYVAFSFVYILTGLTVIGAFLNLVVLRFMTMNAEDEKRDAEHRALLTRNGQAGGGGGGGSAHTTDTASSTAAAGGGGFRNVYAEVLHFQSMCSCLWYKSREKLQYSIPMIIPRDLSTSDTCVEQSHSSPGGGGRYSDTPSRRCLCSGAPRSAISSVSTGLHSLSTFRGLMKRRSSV
# KCNQ1 block – inhibitors of human KCNQ1 channel, primary screen, cell-based, thallium flux, high-throughput. Potassium voltage-gated channel subfamily KQT member 1 (Homo sapiens), P51787. CHO-K1 KCNQ1, FluxOR thallium flux fluorescence; hits give high values. B-score at 10 µM. 310,000 compounds, 1.3% hits;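 active means compounds whose thallium flux B-score, printed positive for inhibition, exceeds three library SD while starting fluorescence stays within three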;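 further: channel opened by potassium depolarization with thallium stimulus after 20 min compound exposure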
# KCNK9 inh conf – KCNK9 potassium channel inhibitors, confirmation, HEK293 cells, thallium flux, duplicate. shares compounds with KCNK9 block. FluxOR thallium flux fluorescence. inhibition, % at 10 µM. 4,900 compounds, 43% hits. AID 492992, 2010;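 active means thallium signal inhibited by more than 5 SD of the compound-free buffer control wells, on both duplicate plates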;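 further: 0% = assay buffer control wells without compound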
# Kir2-1 spec – mouse Kir2.1 channel inhibition, confirmation, selectivity assay for KCNK9 modulator project, cell-based, HEK293, thallium flux; shares compounds with KCNK9 block; Kir2.1 cells, FluxOR thallium flux fluorescence; inhibition, % at 10 µM; 4,900 compounds, 4% hits; AID 492993, 2010;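 active means thallium signal drop more than 5 SD beyond the mean of the no-compound control wells, seen in both duplicate plates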;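 further: signal is fluorescence rise after thallium addition divided by baseline fluorescence; plate controls were assay buffer only for no effect and full block by chlorpromazine control for full effect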
# HEK293 Tl ctr – thallium flux in non-induced HEK293 cells, confirmation, counter-screen for KCNK9 inhibitor project, cell-based, second counter screen, non-induced KCNK9-HEK293. shares compounds with KCNK9 block. FluxOR thallium flux. inhibition, % at 10 µM. 4,900 compounds, 40% hits. AID 492997, 2010;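 active means thallium signal drop beyond 5 SD of the untreated control mean, on both duplicate plates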;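 further: plate controls were buffer only IC0 wells for no effect and SID17386958 at its maximal inhibitory level for full effect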
# An asterisk follows results filed as active; i = inactive; / = no result given.
SMILES,KCNQ1 act,hERG protect,Kir21 inh,KCNK9 block,KCNK3 block,KCNQ1 block,KCNK9 inh conf,Kir2-1 spec,HEK293 Tl ctr
CCC(=O)N(CCC(Cc1ccccc1)c1ccc2c(c1)OCO2)Cc1ccccc1F (configuration not stated),i,-11.1,2.55,-12.6*,i,9*,65.0%*,i,31.5%*
CC(C)Oc1ccc(C(=O)Nc2ccccc2N2CCCC2)cc1,i,-4.7,-0.48,-14*,i,i,57.5%*,i,29.0%*
O=C(Nc1ccc(F)cc1)N(Cc1cccs1)Cc1cc2cc3c(cc2[nH]c1=O)OCO3,i,-7.2,-1.12,-10.8*,i,i,i,i,42.5%*
CCCCC(=O)Nc1ccc(NC(=S)NC(=O)CC(C)C)cc1OC,i,-0.1,0.64,i,i,i,/,/,/
CC(CC(=O)NCc1ccc(Cl)cc1)S(=O)(=O)c1ccc2c(c1)NC(=O)CO2 (configuration not stated),i,-4.2,-1.51,i,i,i,/,/,/
CC(C)CN1CCC(=O)N(CCOc2ccccc2)CC1,i,-4.8,-0.15,i,i,i,/,/,/
CC(Oc1ccc(F)cc1)C(=O)Nc1ccccc1N1CCCCC1 (configuration not stated),i,-13.2,-3.29,-8.46*,i,6*,52.5%*,46.5%*,31.5%*
Cc1ccc(CSCCNC(=O)c2ccc(Cl)c(S(=O)(=O)N3CCOCC3)c2)cc1,i,-14.8,-1.7,i,i,i,i,i,i
CC/C(=N\N=C1\SC(C)C(=O)N1Cc1ccco1)c1ccccc1 (configuration not stated),i,-12.3,0.36,i,i,i,i,i,26.0%*
COCc1cc(C)n(CC(=O)N2CCCC2)c(=O)c1C#N,i,-9.4,0.95,i,i,i,/,/,/
CCn1cc(C2=NC(C(C)C)CO2)c2ccccc21 (configuration not stated),i,-13.6,1.39,i,i,i,i,i,i
COc1ccc(NC(=O)c2ccccc2Oc2ccccc2)c(OC)c1,i,-8.7,-0.18,-8.4*,i,i,55.0%*,i,29.5%*
COc1ccc(-c2cccc(C(=O)Nc3ccccc3C)c2)cc1,i,-6.9,-0.59,i,i,i,/,/,/
CCOC(=O)c1[nH]c2ccc(Br)cc2c1NC(=O)CCN1CCN(C(=O)OCC)CC1,i,-16.5,-0.37,i,i,i,/,/,/
CCOc1ccc2[nH]c(=O)c(CN(Cc3cccs3)Cc3nnnn3C(C)(C)CC)cc2c1,i,-18.4,-2.25,-9.72*,-9.91*,i,34.5%*,i,i
OCCNCc1c(OCc2ccc(Cl)cc2)ccc2ccccc12,i,-17.6,-6.85*,-19*,i,i,76.5%*,41.5%*,31.0%*
Cn1nc(-c2ccccc2)c(-c2nc(-c3ccccc3Cl)no2)c1Cl,i,3.6,-1.16,-10.4*,i,i,41.0%*,i,32.0%*
O=C1Nc2ccc(Cl)cc2C(C#CC2CC2)(C(F)(F)F)O1 (configuration not stated),i,-5.5,-1.2,-8.24*,i,i,48.5%*,i,46.5%*

# Screening results from PubChem.
